PMC6413502 (Molecular pharmaceutics, 2018)
Entries after “also recorded” stand apart in the source; their conditions may differ. Where two headings read alike, the source gives them in different places.

Assays:
[1] = tested on: scavenger receptors in the liver; conditions: read-out: IC50, inhibition of 125I-DNA nanoparticle uptake by the liver; previously reported; cited from earlier work
[2] = Micelle formation of PEG-peptides without albumin; assay type: physicochemical; conditions: dynamic light scattering, 1–40 nmol in 1 ml 150 mM sodium chloride; for micelle formation (in words): 50 mM sodium phosphate pH 7.4; for critical-micelle-concentration: 50 mM sodium phosphate pH 7.4, no albumin
Outline: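 Particle size of the PEG-peptide was measured by dynamic light scattering at increasing amounts (1–40 nmol in 1 ml buffer) to locate the critical micelle concentration. Sizes are the mean and standard error of ten measurements, after deconvolution by intensity-averaged multimodal distribution.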

[3] = tested on: scavenger receptors in the liver; conditions: for percent of dose captured by the liver: mouse, in vivo, iv

Row | Substance | micelle formation (in words) [2] | critical-micelle-concentration [2] [µM] | also measured
1 | (Acr-Lys4)3-Acr-Lys-Cys-PEG5kDa [compound 27] | – | – | IC50 [1]: 8 µM
2 | PEG2kDa-Cys-Tyr-(Leu-Lys4)3-Leu-Lys [compound 33] | avoided micelle formation | – | increase in potency (IC50) on decreasing PEG from 5 to 2 kDa ([3]; 33 compared with 32, saturation of liver uptake): 6 fold
3 | PEG5kDa-Cys-Tyr-(Leu-Arg)8 [compound 38] | formed micelles | 2 to 5 | percent of dose captured by the liver [3]: 45%
4 | PEG5kDa-Cys-Tyr-(Leu-Lys4)3-Leu-Lys [compound 32] | avoided micelle formation | – | –
5 | PEG5kDa-Cys-Tyr-(Leu-Lys)4 [compound 37] | formed micelles | 2 to 5 | –
6 | PEG5kDa-Cys-Tyr-(Leu-Lys)6 [compound 36] | formed micelles | 2 to 5 | –
7 | PEG5kDa-Cys-Tyr-(Leu-Lys)8 [compound 35] | formed micelles | 2 to 5 | –
8 | PEG5kDa-Cys-Tyr-(Lys)4-Leu-Lys4-Leu4 [compound 39] | produced measurable micelles; also recorded: formed micelles | 2 to 5 | –
9 | PEG5kDa-Cys-Tyr-(Trp-Lys3)4 [compound 31] | avoided the formation of detectable micelles | – | –
10 | PEG5kDa-Cys-Tyr-Leu4-(Leu-Lys)4-Lys4 [compound 40] | produced measurable micelles; also recorded: formed micelles | 2 to 5 | –
11 | PEG5kDa-Cys-Tyr-Lys25 [compound 26] | – | – | percent of dose captured by the liver [3]: 5%
12 | PEG10kDa-Cys-Tyr-Lys25 [compound 25] | – | – | percent of dose captured by the liver [3]: 5%
13 | PEG20kDa-Cys-Tyr-Lys25 [compound 24] | – | – | percent of dose captured by the liver [3]: 28%
14 | PEG30kDa-Cys-Tyr-Lys10 [compound 20] | – | – | IC50 ([3]; read-out: apparent IC50, saturation of liver uptake, 125I-PEG-peptide i.v. tail vein, 1–80 nmol, triplicate mice, liver at 5 min, assuming 2-mL blood volume): 1500 µM
15 | Tyr-(Phe-Lys4)3Phe-Lys-Cys-PEG5kDa [compound 30] | avoided the formation of detectable micelles | – | –
